Assays:
Canis familiaris [1] = organism: Canis familiaris; assay: In vitro electrophysiological evaluation in canine cardiac ventricular muscle reported as % change for the functional refractory period (FRP) concentration range of 0.1-30 uM; parameters: species or system Canis lupus familiaris, Muscle tissue
Outline: (§1)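 Canine right ventricle and papillary muscle strips in oxygenated Tyrode's solution, fitted with stimulating and recording electrodes. The extra-stimulus conduction-interval method was adapted for in vitro use. FRP and CT were read from a conduction-interval curve before and after various compound concentrations, and expressed as percent change from control. Compounds were taken from 10 mM deionized-water stock into Tyrode's. Each strip was used once as its own control.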

Canis familiaris [2] = organism: Canis familiaris; assay: In vitro electrophysiological evaluation in canine cardiac ventricular muscle reported as maximum % change for conduction time(CT) at 0.1-30 uM concentration range; Minimal (<IO%increase or a decrease in CT); format: functional, Canis lupus familiaris, Muscle tissue; outline: as §1
Canis familiaris [3] = organism: Canis familiaris; assay: In vitro electrophysiological evaluation in canine cardiac Purkinje fibres reported as percent change Vmax concentration range of 0.1-30 uM; Minimal (<IO%increase or a decrease in CT); format: functional; conditions: Canis lupus familiaris; Purkinje fiber
Outline: (§2)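 Canine cardiac Purkinje fibres, intracellular microelectrode recording, paced at a basic cycle length of 1 s. APD95 and Vmax read simultaneously. Compound: 10 mM stock in deionized water, diluted into Tyrode's solution, tested over the stated concentration range. Each fibre used once as its own control. Result is % change from control, given at 10 µM or as the maximum with its concentration. M = <10% decrease or an increase in Vmax.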

Canis familiaris [4] = assay: Effective dose administered intravenously to elicit Antiarrhythmic efficacy in anesthetized dogs was reported. Value in parenthesis indicates no. of animals effective at that dose.; format: functional, Canis lupus familiaris, Heart
Outline: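 Dogs are anesthetized and the chest reopened. Stimulating and recording electrodes go on the myocardium. Reproducible PES-induced sustained VT or VF is confirmed first; SVT is ended by burst pacing and VF by DC countershock. Compound is given iv in 0.9% saline and inducibility retested. A dose counts as effective when SVT/VF cannot be reinduced in two of three animals.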

Canis familiaris [5] = assay: Mean arterial blood pressure was determined by intraduodenal administration of two dosages of 10 mg/kg of (high dose) compound in anesthetized dogs. Value was reported for experiment 1; format: functional, Canis lupus familiaris
Outline: (§3)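 Anesthetized dogs received two intraduodenal doses, the second cumulative (low dose/high dose). Left ventricular FRP and CT were measured 15, 30 and 45 min after dosing. Heart rate and mean blood pressure were taken during nonpacing intervals. Values are percent change from control. The vehicle was 5% dextrose in water/tragacanth. Activity was defined as ≥12% prolongation of FRP or CT.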

Canis familiaris [6] = organism: Canis familiaris; assay: In vitro electrophysiological activity in canine cardiac Purkinje fibres given as maximum % change for action potential duration at 0.1-30 uM concentration; format: functional, Canis lupus familiaris, Purkinje fiber
Outline: (§4)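 Canine cardiac Purkinje fibres, intracellular recording at 1 s basic cycle length, over cumulative concentration ranges. Compound 10 mM stock in deionized water diluted into Tyrode's. Each fibre used once as its own control. Value is the maximum % change from control in APD at 95% repolarization, with the concentration where it occurred; both values given if a biphasic response (>20% reversal) occurred.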

Canis familiaris [7] = organism: Canis familiaris; assay: In vitro electrophysiological activity in canine cardiac Purkinje fibres given as maximum % change for action potential duration at 0.1-10 uM concentration; format: functional, Canis lupus familiaris, Purkinje fiber; outline: as §4
Canis familiaris [8] = assay: Conduction time was determined by intraduodenal administration of two dosages of 3 mg/kg (low dose) of compound in anesthetized dogs. Value was reported for experiment 1; format: functional, Canis lupus familiaris
Outline: (§5)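 Anesthetized dogs; compound given intraduodenally, generally as two doses, the second a cumulative (high) dose. LV functional refractory period and conduction time measured 15, 30 and 45 min after dosing; heart rate and blood pressure measured during nonpacing intervals. Values are % change from control, given per individual animal. Active if FRP or CT prolonged by ≥12%.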

Canis familiaris [9] = assay: Mean arterial blood pressure was determined by intraduodenal administration of two dosages of 3 mg/kg of (low dose) compound in anesthetized dogs. Value was reported for experiment 1; format: functional, Canis lupus familiaris; outline: as §3
Canis familiaris [10] = assay: Heart rate was determined by intraduodenal administration of two dosages of 3 mg/kg of (low dose) compound in anesthetized dogs. Value was reported for experiment 1; format: functional, Canis lupus familiaris; outline: as §5
Canis familiaris [11] = assay: Left ventricular refractory period was determined by intraduodenal administration of two dosages of 10 mg/kg of compound in anesthetized dogs. Value was reported for experiment 2; format: functional, Canis lupus familiaris, Cardiac ventricle
Canis familiaris [12] = organism: Canis familiaris; assay: In vitro electrophysiological evaluation in canine cardiac ventricular muscle reported as % change for conduction time(CT) at 0.1-30 uM concentration range; Minimal (<IO%increase or a decrease in CT); format: functional, Canis lupus familiaris, Muscle tissue
Canis familiaris [13] = assay: Heart rate was determined by intraduodenal administration of two dosages of 10 mg/kg of compound in anesthetized dogs. Value was reported for experiment 2; format: functional, Canis lupus familiaris; outline: as §5
Canis familiaris [14] = organism: Canis familiaris; assay: In vitro electrophysiological evaluation in canine cardiac Purkinje fibres reported as maximum percent change Vmax concentration range of 0.1-10 uM; Minimal (<IO%increase or a decrease in CT); format: functional; conditions: Canis lupus familiaris; Purkinje fiber; outline: as §2
Canis familiaris [15] = organism: Canis familiaris; assay: In vitro electrophysiological evaluation in canine cardiac Purkinje fibres reported as maximum percent change Vmax concentration range of 0.1-30 uM; Minimal (<IO%increase or a decrease in CT); format: functional; conditions: Canis lupus familiaris; Purkinje fiber; outline: as §2
Canis familiaris [16] = assay: Left ventricular refractory period was determined by intraduodenal administration of two dosages of 10 mg/kg of (high dose) compound in anesthetized dogs. Value was reported for experiment 1; format: functional, Canis lupus familiaris, Cardiac ventricle; outline: as §3
Canis familiaris [17] = assay: Conduction time was determined by intraduodenal administration of two dosages of 10 mg/kg (high dose) of compound in anesthetized dogs. Value was reported for experiment 1; format: functional, Canis lupus familiaris; outline: as §5
Canis familiaris [18] = organism: Canis familiaris; assay: In vitro electrophysiological evaluation in canine cardiac Purkinje fibres reported as percent change Vmax concentration range of 0.1-10 uM; Minimal (<IO%increase or a decrease in CT); format: functional; conditions: Canis lupus familiaris; Purkinje fiber; outline: as §2
Canis familiaris [19] = assay: Left ventricular refractory period was determined by intraduodenal administration of two dosages of 3 mg/kg of (low dose) compound in anesthetized dogs. Value was reported for experiment 1; format: functional, Canis lupus familiaris, Cardiac ventricle; outline: as §3
Canis familiaris [20] = organism: Canis familiaris; assay: In vitro electrophysiological evaluation in canine cardiac Purkinje fibres reported as % change for action potential duration at 0.1-10 uM concentration range; format: functional, Canis lupus familiaris, Purkinje fiber; outline: as §2
Canis familiaris [21] = organism: Canis familiaris; assay: In vitro electrophysiological evaluation in canine cardiac ventricular muscle reported as maximum % change for functional refractory period (FRP) at 0.1-30 uM concentration range; parameters: species or system Canis lupus familiaris, Muscle tissue; outline: as §1
Canis familiaris [22] = assay: Conduction time was determined by intraduodenal administration of two dosages of 10 mg/kg of compound in anesthetized dogs. Value was reported for experiment 2; format: functional, Canis lupus familiaris; outline: as §5
Canis familiaris [23] = organism: Canis familiaris; assay: In vitro electrophysiological evaluation in canine cardiac Purkinje fibres reported as % change for action potential duration at 0.1-30 uM concentration range; format: functional, Canis lupus familiaris, Purkinje fiber; outline: as §2
Canis familiaris [24] = assay: Mean arterial blood pressure was determined by intraduodenal administration of two dosages of 10 mg/kg of compound in anesthetized dogs. Value was reported for experiment 2; format: functional, Canis lupus familiaris; outline: as §3
Canis familiaris [25] = assay: Heart rate was determined by intraduodenal administration of two dosages of 10 mg/kg of (high dose) compound in anesthetized dogs. Value was reported for experiment 1; format: functional, Canis lupus familiaris; outline: as §5

For `CCCCCCC[N+]12CCC(CC1)/C(=C/Cc1ccc(Cl)cc1)C2.[Br-]`, the FRP (Canis familiaris [1]) was 21%, the CT (Canis familiaris [2]) was <10% and the Vmax (Canis familiaris [3]) was < 10%. The Effective dose (Canis familiaris [4]) was 0.3 mg/kg, the Mean blood pressure (Canis familiaris [5]) was 15% and the APD95 (Canis familiaris [6]) was 64%. It also gave an APD95 (Canis familiaris [7]) of 50%, a CT (Canis familiaris [8]) of 0% and a Mean blood pressure (Canis familiaris [9]) of 5%. For the same compound, the HR (Canis familiaris [10]) was 5%, the “LV FRP” value (Canis familiaris [11]) was 16% and the CT (Canis familiaris [12]) was <10%. For the same compound, the HR (Canis familiaris [13]) was -13%, the Vmax (Canis familiaris [14]) was < 10% and the Vmax (Canis familiaris [15]) was < 10%. The “LV FRP” value (Canis familiaris [16]) was 15%, the CT (Canis familiaris [17]) was -5% and the Vmax (Canis familiaris [18]) was < 10%. The “LV FRP” value (Canis familiaris [19]) was 2%, the APD95 (Canis familiaris [20]) was 40% and the FRP (Canis familiaris [21]) was 30%. For the same compound, the CT (Canis familiaris [22]) was 5%, the APD95 (Canis familiaris [23]) was 64% and the Mean blood pressure (Canis familiaris [24]) was 42%. The HR (Canis familiaris [25]) was -9%.
